This is an account of results in ChEMBL document CHEMBL4152206, “Design, synthesis, cytotoxicity and mechanism of novel dihydroartemisinin-coumarin hybrids as potential anti-cancer agents” (Eur J Med Chem, 2018).

Calls of active or inactive are those of the source. No cut-off for these calls is given here.

Experiment [1] has as its system HT-29. Nature of the experiment: Growth inhibition of human HT-29 cells pretreated with 10 uM liproxstatin-1 for 1 hr followed by 10 uM compound addition and measured after 72 hrs by MTT assay. It counts as functional, cell-based. On the technique in general: Formazan colour is commonly taken as a measure of viable cells.
Experiment [2] has as its system HT-29. Nature of the experiment: Cell cycle arrest in human HT-29 cells assessed as accumulation at G0/G1 phase at 20 uM after 48 hrs by RNase/propidium iodide staining-based flow cytometric analysis (reference value: 70.48%). The format is functional. For orientation: Flow cytometry measures light scatter and fluorescence of single cells or particles in a stream.

The test system of experiment [3] is HT-29. Nature of the experiment: Induction of ferroptosis in human HT-29 cells at 10 uM after 72 hrs by MTT assay. The format is functional, cell-based.
Experiment [4] relates to MDA-MB-231. Nature of the experiment: Cytotoxicity against human MDA-MB-231 cells after 96 hrs under normoxic condition by MTT assay. The format is functional, cell-based. In outline: (§1)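 MTT viability assay in HT-29 (high CA IX) and MDA-MB-231 (normal CA IX) cells under normoxic and hypoxic conditions; IC50 values reported.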
Experiment [5] has as its system HT-29. Nature of the experiment: Cell cycle arrest in human HT-29 cells assessed as accumulation at sub-G1 phase at 10 uM by RNase/propidium iodide staining-based flow cytometric analysis. The format is functional. Conditions: TDE = time-dependent effect. In outline:
(§2)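 HT-29 cells exposed to 10 µM for different times (up to 72 h); sub-G1 fraction measured by flow cytometry.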

Experiment [6] relates to HT-29. Nature of the experiment: Induction of morphological changes in human HT-29 cells assessed as reduction in cell number after 96 hrs. It counts as functional, cell-based.
Experiment [7] concerns HT-29. Nature of the experiment: Antimigratory activity in human HT-29 cells after 72 hrs by wound healing assay. The format is functional, cell-based. The method in brief:
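HT-29 cells plated 48 h before scratching; treated with 0, 0.31, 0.63, 1.25, 2.5 and 5 µM under normoxia; wound imaged by inverted microscope at 0 h and 72 h.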

Experiment [8] concerns HT-29. Nature of the experiment: Induction of apoptosis in human HT-29 cells assessed as early apoptotic cells at 5 uM after 48 hrs by Annexin V-FITC/propidium iodide staining-based flow cytometric analysis (reference value: 0.07%). The format is functional.
Experiment [9] concerns the target Carbonic anhydrase 9 (Homo sapiens) (UniProt Q16790). Nature of the experiment: Inhibition of carbonic anhydrase 9 in human HT-29 cells assessed as induction of cellular pH decrease at 10 uM after 3 to 12 hrs by BCECF-AM staining-based flow cytometric analysis. It counts as cell-based. In outline:
(§3)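 Intracellular pH in HT-29 cells exposed to 10 µM for 0, 3, 12 and 24 h: stained 40 min with BCECF-AM, trypsinised (0.25%), PBS-washed, fluorescence read by flow cytometry.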

For experiment [10], the system named is HT-29. Nature of the experiment: Growth inhibition of human HT-29 cells pretreated with 5 to 40 uM liproxstatin-1 for 1 hr followed by 10 uM compound addition and measured after 48 hrs by MTT assay.
In experiment [11] the test system is HT-29. Nature of the experiment: Cell cycle arrest in human HT-29 cells assessed as accumulation at sub-G1 phase at 10 uM up to 48 hrs by RNase/propidium iodide staining-based flow cytometric analysis. The format is functional. In outline:
as §2

Experiment [12] deals with HT-29. Nature of the experiment: Cell cycle arrest in human HT-29 cells assessed as accumulation at G0/G1 phase at 5 uM after 48 hrs by RNase/propidium iodide staining-based flow cytometric analysis (reference value: 70.48%). The format is functional.
The test system of experiment [13] is HT-29. Nature of the experiment: Induction of mitochondrial membrane potential loss in human HT-29 cells at 20 uM measured after 3 hrs by Rh123 dye-based flow cytometric analysis. It counts as functional, cell-based. In outline: (§4)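 HT-29 cells exposed to 20 µM for different times, stained with Rh123 for 40 min, trypsinised (0.25%), washed three times in PBS; mitochondrial membrane potential read by flow cytometry.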

The test system of experiment [14] is HT-29. Nature of the experiment: Antimigratory activity in human HT-29 cells at 1.25 to 2.5 uM after 24 hrs by transwell assay. It counts as functional, cell-based.
For experiment [15], the system named is HT-29. Nature of the experiment: Induction of morphological changes in human HT-29 cells assessed as reduction in cell volume after 96 hrs. It counts as functional, cell-based.
The test system of experiment [16] is HT-29. Nature of the experiment: Cell cycle arrest in human HT-29 cells assessed as accumulation at sub-G1 phase at 10 uM after 48 to 72 hrs by RNase/propidium iodide staining-based flow cytometric analysis. The format is functional. The method in brief: as §2
The subject of experiment [17] is HT-29. Nature of the experiment: Cytotoxicity against human HT-29 cells after 96 hrs under hypoxic condition by MTT assay. It counts as functional, cell-based. In outline:
as §1

In experiment [18] the test system is HT-29. Nature of the experiment: Cell cycle arrest in human HT-29 cells assessed as accumulation at G0/G1 phase at 10 uM after 48 hrs by RNase/propidium iodide staining-based flow cytometric analysis (reference value: 70.48%). It counts as functional.
Experiment [19] deals with HT-29. Nature of the experiment: Cell cycle arrest in human HT-29 cells assessed as accumulation at G0/G1 phase at 2.5 uM after 48 hrs by RNase/propidium iodide staining-based flow cytometric analysis (reference value: 70.48%). It counts as functional.
Experiment [20] deals with Carbonic anhydrase 9 (Homo sapiens) (UniProt Q16790). Nature of the experiment: Inhibition of carbonic anhydrase 9 in human HT-29 cells assessed as induction of cellular pH decrease at 10 uM after 24 hrs by BCECF-AM staining-based flow cytometric analysis. The format is cell-based. The method in brief: as §3
Experiment [21] concerns HT-29. Nature of the experiment: Induction of apoptosis in human HT-29 cells assessed as early apoptotic cells at 2.5 uM after 48 hrs by Annexin V-FITC/propidium iodide staining-based flow cytometric analysis (reference value: 0.07%). The format is functional.
The subject of experiment [22] is HT-29. Nature of the experiment: Induction of apoptosis in human HT-29 cells assessed as early apoptotic cells at 10 uM after 48 hrs by Annexin V-FITC/propidium iodide staining-based flow cytometric analysis (reference value: 0.07%). It counts as functional.
Experiment [23] deals with HT-29. Nature of the experiment: Cytotoxicity against human HT-29 cells after 96 hrs under normoxic condition by MTT assay. The format is functional, cell-based. In outline:
as §1

Experiment [24] has as its system HT-29. Nature of the experiment: Induction of mitochondrial membrane potential loss in human HT-29 cells at 20 uM measured measured until 24 hrs by Rh123 dye-based flow cytometric analysis. The format is functional, cell-based. The method in brief: as §4
Experiment [25] concerns MDA-MB-231. Nature of the experiment: Cytotoxicity against human MDA-MB-231 cells after 96 hrs under hypoxic condition by MTT assay. It counts as functional, cell-based. In outline: as §1
The mark [26] stands for this setting: Homo sapiens, MDA-MB-231, 96 h, read-out: IC50.
The mark [27] stands for this setting: Homo sapiens, HT-29, 96 h, read-out: IC50.

The IC50 is the concentration that gives 50% inhibition. As for `Cc1c(Cl)c(=O)oc2cc(OCCn3cc(CO[C@H]4O[C@@H]5O[C@@]6(C)CC[C@H]7[C@H](C)CC[C@@H]([C@H]4C)[C@@]57OO6)nn3)ccc12`, the “growth inhibition (GI)” value in [1] and in experiment [10] was “inactive” throughout. Also, the Activity in experiment [2] was 82.22%; in [5], “Tde”; in experiment [6] it was “Dose-dependent effect”; in [7], “Dose-dependent effect”; in [8] it was 4.8%; in experiment [12] it was 76.53%. Further, the Activity result is “Dose-dependent effect” in experiment [15]; “<=60%” in [16]; 75.45% in [18]; 72.28% in experiment [19]; 1.7% in [21]; 14.9% in [22]. The result in experiment [3], in experiment [13] and in experiment [14] was Active. For the same molecule, the half-inhibitory concentration (IC50) in experiment [4] (setting [26]) turned out to be 18.4 µM; in [17] (setting [27]), 0.17 µM; in [23] (setting [27]), 1.88 µM; in experiment [25] (setting [26]) it was 7.51 µM. Also, the inhibition entry in [9] and in experiment [20] was “Active” each time. Besides, the outcome in [11] and in experiment [24] was inactive.
On to `COC(=O)c1cc2ccc(OCCCn3cc(CCO[C@H]4O[C@@H]5O[C@@]6(C)CC[C@H]7[C@H](C)CC[C@@H]([C@H]4C)[C@@]57OO6)nn3)cc2oc1=O`, for which the 50% inhibitory concentration (IC50) entry in experiment [4] (mda-mb-231), in experiment [17] (ht-29), in experiment [23] (ht-29) and in [25] (mda-mb-231) was “Nd(Insoluble)” throughout.
`Cc1cc(=O)oc2cc(OCCn3cc(CCO[C@H]4O[C@@H]5O[C@@]6(C)CC[C@H]7[C@H](C)CC[C@@H]([C@H]4C)[C@@]57OO6)nn3)ccc12`: the half-inhibitory concentration (IC50) was 17 µM in [4] (setting [26]), 10.7 µM in experiment [17] (setting [27]), 5.72 µM in experiment [23] (setting [27]) and 18.2 µM in [25] (setting [26]).
For `Cc1c(C)c2ccc(-n3cc(CCO[C@H]4O[C@@H]5O[C@@]6(C)CC[C@H]7[C@H](C)CC[C@@H]([C@H]4C)[C@@]57OO6)nn3)cc2oc1=O` the same measures were 3.75 µM, 0.08 µM, 4.71 µM and 3.58 µM.
Taken in the same sequence, the figures for `C[C@H]1[C@@H](Oc2ccc3c(C(F)(F)F)cc(=O)oc3c2)O[C@@H]2O[C@@]3(C)CC[C@H]4[C@H](C)CC[C@@H]1[C@@]24OO3` were 56.8 µM, 22.3 µM, 11.1 µM and 3.25 µM.
